Active and inactive are the calls of the source. No cut-off for these calls is given here.
What was measured:
[1] = target: T1, Nuclear factor erythroid 2-related factor 2 (Mus musculus) (UniProt Q60795); assay: Activation of Nrf2/ARE in E15 stage mouse primary cortical neurons at 6.25 to 50 uM after 48 hrs by human placental alkaline phosphatase reporter gene assay; assay type: cell-based; settings: Cerebral cortex neuron
T1 sequence (whole entry): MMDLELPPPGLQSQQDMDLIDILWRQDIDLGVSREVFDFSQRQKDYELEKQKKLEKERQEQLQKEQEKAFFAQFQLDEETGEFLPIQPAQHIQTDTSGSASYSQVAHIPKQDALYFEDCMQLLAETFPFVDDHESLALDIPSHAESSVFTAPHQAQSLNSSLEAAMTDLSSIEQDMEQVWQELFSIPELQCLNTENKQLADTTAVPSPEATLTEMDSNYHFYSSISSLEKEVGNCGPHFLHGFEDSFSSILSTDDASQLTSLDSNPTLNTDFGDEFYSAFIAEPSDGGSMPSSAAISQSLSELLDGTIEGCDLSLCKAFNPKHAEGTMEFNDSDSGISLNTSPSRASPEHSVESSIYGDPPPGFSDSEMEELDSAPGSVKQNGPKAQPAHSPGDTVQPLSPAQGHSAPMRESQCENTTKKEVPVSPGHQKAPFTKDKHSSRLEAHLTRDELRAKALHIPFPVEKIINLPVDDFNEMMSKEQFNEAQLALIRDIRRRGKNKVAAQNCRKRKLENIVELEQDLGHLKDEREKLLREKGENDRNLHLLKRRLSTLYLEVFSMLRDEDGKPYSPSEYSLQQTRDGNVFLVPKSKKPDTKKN
Procedure, shortened: (§1)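 Mixed cortical cultures (~40% astrocytes/60% neurons) from E15 ARE-hPAP reporter mice, hPAP driven by 51 bp rat NQO1 ARE promoter segment; 6 days in vitro, then compound in DMSO (0.1% final) for 48 h. Lysis in TMNC, endogenous phosphatase heat-inactivated in 200 mM DEA at 65 °C; CSPD chemiluminescence, hPAP-negative baseline subtracted; fold over vehicle, n = 5.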

[2] = target: T1, Nuclear factor erythroid 2-related factor 2 (Mus musculus); assay: Activation of Nrf2/ARE in E15 stage mouse primary cortical neurons after 48 hrs by human placental alkaline phosphatase reporter gene assay; assay type: cell-based; settings: Cerebral cortex neuron; procedure, shortened: as §1
Cerebral cortex neuron [3] = assay: Neuroprotective activity against H2O2-induced oxidative stress in E15 stage mouse primary cortical neurons at 10 uM incubated for 48 hrs prior to H2O2-treatment measured after 24 hrs by TUNEL/DAPI staining-based microscopic analysis; assay type: functional, cell-based
Procedure, shortened: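 Cortical cultures pretreated 48 h with compound or vehicle, then 35 μM H2O2 for 24 h; fragmented DNA detected by TUNEL staining, nuclei counterstained with DAPI, imaged by photomicroscopy.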

[4] = Cytotoxicity against E15 stage mouse primary cortical neurons at 25 uM by MTS assay; assay type: cell-based; settings: cerebral cortex neuron
Procedure, shortened: (§2)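 Mixed cortical cultures from E15 ARE-hPAP mice, 6 days in vitro (5% O2), exposed 48 h to compound in DMSO (0.1% final). Viability read by soluble MTS assay, normalised to vehicle as percent; mean ± SEM, n = 5, one-way ANOVA with Newman-Keuls.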

[5] = target: T1, Nuclear factor erythroid 2-related factor 2 (Mus musculus); assay: Activation of Nrf2/ARE in E15 stage mouse primary cortical neurons at 25 uM after 48 hrs by human placental alkaline phosphatase reporter gene assay relative to control; assay type: cell-based; settings: Cerebral cortex neuron; procedure, shortened: as §1
[6] = target: T1, Nuclear factor erythroid 2-related factor 2 (Mus musculus); assay: Activation of Nrf2/ARE in E15 stage mouse primary cortical neurons at 50 uM after 48 hrs by human placental alkaline phosphatase reporter gene; assay type: cell-based; settings: Cerebral cortex neuron; procedure, shortened: as §1
[7] = target: T1, Nuclear factor erythroid 2-related factor 2 (Mus musculus); assay: Induction of Nrf2/ARE-mediated GCLC gene expression in E15 stage mouse primary cortical neurons at 10 uM after 24 hrs by qPCR analysis; assay type: cell-based; settings: Cerebral cortex neuron
Procedure, shortened: (§3)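 E15 ARE-hPAP mouse mixed cortical cultures treated 24 h with compound or vehicle; total RNA harvested for quantitative PCR, normalised to GAPDH, fold change vs vehicle; n = 8 treated, n = 4 vehicle.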

[8] = target: T1, Nuclear factor erythroid 2-related factor 2 (Mus musculus); assay: Induction of Nrf2/ARE-mediated NQO1 gene expression in E15 stage mouse primary cortical neurons at 10 uM after 24 hrs by qPCR analysis; assay type: cell-based; settings: Cerebral cortex neuron; procedure, shortened: as §3
[9] = Cytotoxicity against E15 stage mouse primary cortical neurons at 50 uM by MTS assay; assay type: cell-based; settings: cerebral cortex neuron; procedure, shortened: as §2
Cerebral cortex neuron [10] = assay: Neuroprotective activity against H2O2-induced toxicity in E15 stage mouse primary cortical neurons at 10 uM incubated for 48 hrs prior to H2O2-treatment measured after 24 hrs by MTS assay; assay type: functional, cell-based
Procedure, shortened: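 Cortical cultures pretreated 48 h with compound or vehicle, then exposed to increasing H2O2 concentrations for 24 h; viability by soluble MTS assay. n = 4 compound, n = 8 vehicle; one-way ANOVA with Newman-Keuls.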

Cerebral cortex neuron [11] = assay: Neuroprotective activity against H2O2-induced oxidative stress in E15 stage mouse primary cortical neurons at 20 uM incubated for 48 hrs prior to H2O2-treatment measured after 24 hrs by TUNEL/DAPI staining-based microscopic analysis; assay type: functional, cell-based
Procedure, shortened: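 Mixed cortical cultures (~40% astrocytes, 60% neurons) from E15 ARE-hPAP reporter mouse pups were pretreated with compound or vehicle for 48 h. They were then exposed to 35 μM H2O2 for a further 24 h. Fragmented DNA was stained by TUNEL and nuclei by DAPI, and both were imaged by photomicroscopy.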

[12] = target: T1, Nuclear factor erythroid 2-related factor 2 (Mus musculus); assay: Induction of Nrf2/ARE-mediated NQO1 gene expression in E15 stage mouse primary cortical neurons at 20 uM after 24 hrs by qPCR analysis; assay type: cell-based; settings: Cerebral cortex neuron
Procedure, shortened: (§4)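 Mixed cortical cultures (~40% astrocytes, 60% neurons) from E15 ARE-hPAP reporter mouse pups, grown in Neurobasal/B27 medium at 37 °C under 5% O2, 5% CO2. Treated with compound or vehicle for 24 h. Total RNA used for quantitative PCR, normalised to GAPDH and expressed as fold change relative to vehicle. Mean ± SEM, n = 8 treated, n = 4 vehicle. One-way ANOVA with Newman-Keuls.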

[13] = target: T1, Nuclear factor erythroid 2-related factor 2 (Mus musculus); assay: Induction of Nrf2/ARE-mediated GCLM gene expression in E15 stage mouse primary cortical neurons at 20 uM after 24 hrs by qPCR analysis; assay type: cell-based; settings: Cerebral cortex neuron; procedure, shortened: as §4
[14] = target: T1, Nuclear factor erythroid 2-related factor 2 (Mus musculus); assay: Induction of Nrf2/ARE-mediated GCLC gene expression in E15 stage mouse primary cortical neurons at 20 uM after 24 hrs by qPCR analysis; assay type: cell-based; settings: Cerebral cortex neuron; procedure, shortened: as §4
Cerebral cortex neuron [15] = assay: Neuroprotective activity against H2O2-induced toxicity in E15 stage mouse primary cortical neurons at 20 uM incubated for 48 hrs prior to H2O2-treatment measured after 24 hrs by MTS assay; assay type: functional, cell-based
Procedure, shortened: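 Mixed cortical cultures (~40% astrocytes, 60% neurons) from E15 ARE-hPAP reporter mouse pups were pretreated with compound or vehicle for 48 h. They were then challenged with increasing H2O2 concentrations for 24 h. Viability was read by soluble MTS assay. Mean ± SEM, n = 4 compound, n = 8 vehicle. One-way ANOVA with Newman-Keuls.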

| SMILES | Activity [1] | Activity [2] | Activity [9] | further results |
| --- | --- | --- | --- | --- |
| CC(C)(C)c1cc(O)ccc1O | Active |  |  |  |
| CC(C)c1cc2c(c(O)c1O)C1=C(CC2)C(C)(C)CCC1=O | Active | Dose-dependent effect |  |  |
| CC(C)c1cc2c(c(O)c1O)[C@@]13CCCC(C)(C)[C@@H]1[C@H](OC3=O)[C@@H]2O | Active | Dose-dependent effect |  |  |
| CC(C)c1cc2c(c(O)c1O)[C@@]13CCCC(C)(C)[C@@H]1[C@H](OC3=O)[C@H]2O | Active | Dose-dependent effect |  |  |
| COc1c(C(C)C)cc2c(c1O)[C@@]1(C(=O)O)CCCC(C)(C)[C@@H]1CC2 | inactive |  |  |  |
| CC(C)c1cc2c(c(O)c1O)[C@@]1(C=O)CCCC(C)(C)[C@@H]1CC2 [CARNOSALDEHYDE] |  | Dose-dependent effect | Toxic | Activity (Cerebral cortex neuron [3]): Active; Activity [4]: Toxic; fold change (FC) [5]: 50; Activity [6]: inactive; Activity [7]: Active; Activity [8]: Active; Activity (Cerebral cortex neuron [10]): Active |
| CC(C)c1cc2c(c(O)c1O)[C@@]1(C(=O)O)CCCC(C)(C)[C@@H]1CC2 [CARNOSIC ACID] | Active | Dose-dependent effect | Toxic |  |
| CC(C)c1cc2c(c(O)c1O)[C@@]13CCCC(C)(C)[C@@H]1C[C@@H]2OC3=O [CARNOSOL] |  | Dose-dependent effect | Toxic | fold change (FC) [5]: 50; Activity (Cerebral cortex neuron [11]): Active; Activity [6]: inactive; Activity [12]: Active; Activity [13]: Active; Activity [14]: Active; Activity (Cerebral cortex neuron [15]): Active |

From ChEMBL document CHEMBL2375217, “Structure activity relationship of phenolic diterpenes from Salvia officinalis as activators of the nuclear factor E2-related factor 2 pathway” (Bioorg Med Chem, 2013)
